Measurements: ChEMBL document CHEMBL1147036, “An NQO1- and PARP-1-mediated cell death pathway induced in non-small-cell lung cancer cells by beta-lapachone” (2007)
Active and inactive are the calls of the source. The calls are words filed in the database; no cut-off is given here.

Legend:
NCI-H596 [1] = assay: Reversal of induction of NAD+ depletion in NQO1 expressing human H596 cells at 10 uM in presence of 40 uM dicoumarol by luciferase based bioluminescence assay; type: functional, cell-based
Summary of the method: (§1)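 10 μM drug ± 40 μM DIC; intracellular NAD+ measured at set times and expressed as % treated/control. Means ± SE of at least three independent experiments, each in duplicate.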

A549 [2] = assay: Reversal of induction of NAD+ depletion in NQO1 expressing human A549 cells at 10 uM in presence of 40 uM dicoumarol by luciferase based bioluminescence assay; type: functional, cell-based; summary of the method: as §1
A549 [3] = assay: Reversal of PARP1 hyperactivation in NQO1 expressing human A549 cells assessed as PAR formation in presence of 3-aminobenzamide; type: functional, cell-based
Summary of the method: (§2)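 Cells pretreated 2 h with or without 25 mM 3-aminobenzamide, then exposed to drug with or without 3-AB for 20 min; PAR formation read by Western blot.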

NCI-H596 [4] = assay: Reversal of PARP1 hyperactivation in NQO1 expressing human H596 cells assessed as PAR formation in presence of 3-aminobenzamide; type: functional, cell-based; summary of the method: as §2
A549 [5] = assay: Reversal of induction of cell death in human A549 cells in presence of 3-aminobenzamide at 10 uM after 48 hrs by TUNEL assay; type: functional, cell-based
A549 [6] = assay: Reversal of induction of DNA damage in human A549 cells in presence of 3-aminobenzamide at 10 uM after 2 hrs; type: functional, cell-based
A549 [7] = assay: Reversal of cell death in human A549 cells at 10 uM in presence of 3-aminobenzamide after 2 hrs; type: functional, cell-based
A549 [8] = assay: Reversal of PARP1 hyperactivation in NQO1 expressing human A549 cells assessed as PAR formation at 6 uM in presence of 1,2-bis(2-aminophenoxy)ethane-N,N,N',N'-tetraacetic acid acetoxymethyl ester; type: functional, cell-based
Summary of the method: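 A549 cells pretreated with 5 μM BAPTA-AM or mock, then exposed to 6 μM drug for 10 min; lysates probed for PAR by Western blot.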

A549 [9] = assay: Reversal of induction of NAD+ depletion in NQO1 expressing human A549 cells at 6 uM in presence of 1,2-bis(2-aminophenoxy)ethane-N,N,N',N'-tetraacetic acid acetoxymethyl ester; type: functional, cell-based
Summary of the method: (§3)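 A549 cells pretreated with 5 μM BAPTA-AM or mock, then given 6 μM drug for 1 h; percent NAD+ loss measured as surrogate of PARP-1 hyperactivation, expressed as % of control.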

A549 [10] = assay: Reversal of cell death in NQO1 expressing human A549 cells at 6 uM in presence of 1,2-bis(2-aminophenoxy)ethane-N,N,N',N'-tetraacetic acid acetoxymethyl ester; type: functional, cell-based
A549 [11] = assay: Induction of NAD+ depletion in NQO1 expressing human A549 cells at 6 uM after 1 hr by luciferase based bioluminescence assay; type: functional; summary of the method: as §3
NCI-H596 [12] = assay: Induction of DNA damage in NQO1 expressing human H596 cells at 10 uM in presence of dicoumarol after 2 hrs by alkaline comet tail assay; type: functional, cell-based
Summary of the method: (§4)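 Cells exposed 10 μM drug for 2 h, ± 50 μM DIC; 2 mM H2O2 for 2 h as positive control. Alkaline comet assay, SYBR Green staining, fluorescence microscopy; tail lengths quantified in arbitrary units. Means ± SE from three experiments.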

A549 [13] = assay: Induction of DNA damage in NQO1 expressing human A549 cells at 10 uM in presence of dicoumarol after 2 hrs by alkaline comet tail assay; type: functional, cell-based; summary of the method: as §4
NCI-H596 [14] = assay: Reversal of induction of PARP1 hyperactivation in NQO1 expressing human H596 cells assessed as PAR accumulation at 10 uM for 10 mins by Western blot; type: functional, cell-based
A549 [15] = assay: Reversal of induction of nucleotide depletion in NQO1 expressing human A549 cells in presence of 3-aminobenzamide by luciferase based bioluminescence assay; type: functional, cell-based
Summary of the method: (§5)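 Cells pretreated 2 h ± 25 mM 3-AB, then drug ± 3-AB; harvested at set times. NAD+ as % treated/control; ATP by luciferase bioluminescence of whole-cell extracts. Means ± SE of three experiments.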

NCI-H596 [16] = assay: Reversal of induction of nucleotide depletion in NQO1 expressing human H596 cells in presence of 3-aminobenzamide by luciferase based bioluminescence assay; type: functional, cell-based; summary of the method: as §5
NCI-H596 [17] = assay: Cytotoxicity against NQO1 expressing human H596 cells assessed as long term survival at =>5 uM for 2 hrs; type: functional, cell-based
Summary of the method: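 Isogenic H596 lines (retroviral NQO1 or empty vector, pooled, puromycin 1.0 μg/ml selected) in DMEM/10% FBS, 37°C, 5% CO2. Drug given 2 h, then removed; relative survival from DNA content after 7 days' growth. Confirmed by colony formation; means ± SE of three experiments in triplicate.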

A549 [18] = assay: Cytotoxicity against NQO1 expressing human A549 cells after 2 hrs; type: functional; details: A549, 2 h, read-out: LD50 (the source's name)
Summary of the method: (§6)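 Long-term relative survival assay: cells exposed to drug for 2 h (A549 with or without 50 μM dicoumarol), drug removed, then grown 7 days post-treatment in DMEM with 10% FBS at 37°C, 5% CO2. Survival read from DNA content and confirmed by colony-forming ability. LD50 from dose-response; means ± SE, at least three experiments in triplicate. H596 line stably expressing NQO1 via retroviral vector, puromycin-selected.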

[19] = Cytotoxicity against NQO1 expressing human H596 cells after 2 hrs; type: functional; details: NCI-H596, 2 h, read-out: LD50 (the source's name); summary of the method: as §6
NCI-H596 [20] = assay: Induction of oxidative stress in NQO1 expressing human H596 cells assessed as reactive oxygen species generation at 10 uM after 1 hr by flow cytometry; type: functional, cell-based
Summary of the method: (§7)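 Cells given 10 μM drug ± 50 μM DIC; ROS monitored over a time course by conversion of chloromethyl-dichlorodihydrofluorescein diacetate to fluorescent product, read by flow cytometry. 2 mM H2O2 or 10 μM antimycin A for 20 min as positive controls. Means ± SE, three experiments in duplicate.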

A549 [21] = assay: Induction of oxidative stress in NQO1 expressing human A549 cells assessed as reactive oxygen species generation at 10 uM after 1 hr by flow cytometry; type: functional, cell-based; summary of the method: as §7
NCI-H596 [22] = assay: Induction of DNA damage in NQO1 expressing human H596 cells at 10 uM after 2 hrs by alkaline comet tail assay; type: functional, cell-based; summary of the method: as §4
A549 [23] = assay: Induction of DNA damage in NQO1 expressing human A549 cells at 10 uM after 2 hrs by alkaline comet tail assay; type: functional, cell-based; summary of the method: as §4
NCI-H596 [24] = assay: Induction of DNA damage in NQO1 deficient human H596 cells at 10 uM after 2 hrs by alkaline comet tail assay; type: functional, cell-based; summary of the method: as §4
NCI-H596 [25] = assay: Induction of PARP1 hyperactivation in NQO1 expressing human H596 cells assessed as PAR accumulation at 10 uM for 10 mins by Western blot; type: functional, cell-based
A549 [26] = assay: Induction of PARP1 hyperactivation in NQO1 expressing human A549 cells assessed as PAR accumulation at 10 uM for 10 mins by Western blot; type: functional, cell-based
NCI-H596 [27] = assay: Induction of PARP1 hyperactivation in NQO1 deficient human H596 cells assessed as PAR accumulation at 10 uM for 10 mins by Western blot; type: functional, cell-based
NCI-H596 [28] = assay: Induction of ATP depletion in NQO1 expressing human H596 cells at 10 uM by luciferase based bioluminescence assay; type: functional, cell-based
Summary of the method: (§8)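 Cells exposed to 10 μM drug, harvested at set times; ATP measured in whole-cell extracts by luciferase bioluminescence. DIC coadded with drug in NQO1 inhibition arms. Means ± SE, three or more experiments in triplicate.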

A549 [29] = assay: Induction of ATP depletion in NQO1 expressing human A549 cells at 10 uM by luciferase based bioluminescence assay; type: functional, cell-based; summary of the method: as §8
NCI-H596 [30] = assay: Induction of NAD+ depletion in NQO1 expressing human H596 cells at 10 uM by luciferase based bioluminescence assay; type: functional, cell-based; summary of the method: as §1
A549 [31] = assay: Induction of NAD+ depletion in NQO1 expressing human A549 cells at 10 uM by luciferase based bioluminescence assay; type: functional, cell-based; summary of the method: as §1
NCI-H596 [32] = assay: Reversal of PAR-polymer formation in NQO1 expressing human H596 cells at 10 uM in presence of 50 uM dicoumarol; type: functional, cell-based
A549 [33] = assay: Reversal of PAR-polymer formation in NQO1 expressing human A549 cells at 10 uM in presence of 50 uM dicoumarol; type: functional, cell-based
NCI-H596 [34] = assay: Reversal of induction of ATP depletion in NQO1 expressing human H596 cells at 10 uM in presence of 40 uM dicoumarol by luciferase based bioluminescence assay; type: functional, cell-based; summary of the method: as §8
A549 [35] = assay: Reversal of induction of ATP depletion in NQO1 expressing human A549 cells at 10 uM in presence of 40 uM dicoumarol by luciferase based bioluminescence assay; type: functional, cell-based; details: in the assay text read “50 uM dicoumarol” for “40 uM dicoumarol”; summary of the method: as §8

With `CC1(C)CCC2=C(O1)c1ccccc1C(=O)C2=O` [LAPACHONE] as the compound, how does the Activity (NCI-H596 [1]) read?
Its Activity is “Active”.

What about the Activity (A549 [2]) of the same compound?
The Activity was “Active”.

And the Activity (A549 [3])?
The Activity was “Active”.

What about the Activity (NCI-H596 [4]) of the same compound?
The Activity was “Active”.

What about the Activity (A549 [5]) of the same compound?
The Activity was “Active”.

And the Activity (A549 [6])?
Its Activity is “Active”.

And the Activity (A549 [7])?
Its Activity is “Active”.

And the Activity (A549 [8])?
Its Activity is “Active”.

What about the Activity (A549 [9]) of the same compound?
The Activity was “Active”.

And the Activity (A549 [10])?
Its Activity is “Active”.

And the Activity (A549 [11])?
Its Activity is 43%.

What about the Activity (NCI-H596 [12]) of the same compound?
Its Activity is “inactive”.

What about the Activity (A549 [13]) of the same compound?
Its Activity is “inactive”.

And the Activity (NCI-H596 [14])?
Its Activity is “Active”.

What about the Activity (A549 [15]) of the same compound?
The Activity was “Active”.

And the Activity (NCI-H596 [16])?
Its Activity is “Active”.

And the Activity (NCI-H596 [17])?
The Activity was “Active”.

And the CC50 (A549 [18])?
Its CC50 is 2.5 µM.

What about the CC50 [19] of the same compound?
The CC50 was 4 µM.

And the Activity (NCI-H596 [20])?
Its Activity is “Active”.

And the Activity (A549 [21])?
Its Activity is “Active”.

What about the Activity (NCI-H596 [22]) of the same compound?
Its Activity is “Active”.

What about the Activity (A549 [23]) of the same compound?
The Activity was “Active”.

And the Activity (NCI-H596 [24])?
The Activity was “inactive”.

And the Activity (NCI-H596 [25])?
Its Activity is “Active”.

What about the Activity (A549 [26]) of the same compound?
The Activity was “Active”.

What about the Activity (NCI-H596 [27]) of the same compound?
The Activity was “inactive”.

What about the Activity (NCI-H596 [28]) of the same compound?
The Activity was “Active”.

And the Activity (A549 [29])?
Its Activity is “Active”.

What about the Activity (NCI-H596 [30]) of the same compound?
Its Activity is “Active”.

And the Activity (A549 [31])?
Its Activity is “Active”.

And the Activity (NCI-H596 [32])?
Its Activity is “Active”.

What about the Activity (A549 [33]) of the same compound?
The Activity was “Active”.

And the Activity (NCI-H596 [34])?
Its Activity is “Active”.

And the Activity (A549 [35])?
Its Activity is “Active”.
